In ChEMBL document CHEMBL4028811, “Discovery of 2-substituted 1H-benzo[d]immidazole-4-carboxamide derivatives as novel poly(ADP-ribose)polymerase-1 inhibitors with in vivo anti-tumor activity” (Eur J Med Chem, 2017):
pIC50: −log10 of the molar value.

Legend:
[1] = target: T1, Poly [ADP-ribose] polymerase 1 (Homo sapiens, UniProt P09874); experiment: Inhibition of recombinant human PARP1 expressed in Escherichia coli BL21(DE3) using histone as substrate measured after 1 hr in presence of biotinylated NAD+ by ELISA
[2] = target: Poly [ADP-ribose] polymerase 2 (Homo sapiens, UniProt Q9UGN5); experiment: Inhibition of recombinant human PARP2 expressed in Escherichia coli BL21(DE3) using histone as substrate measured after 1 hr in presence of biotinylated NAD+ by ELISA
Outline: (§1)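 Human recombinant PARP2 (and PARP1) expressed and purified, inhibition measured by ELISA, with AZD2281 as positive control. IC50 from concentration–response fitting.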

[3] = organism: Homo sapiens; experiment: Selectivity ratio of IC50 for recombinant human PARP2 to IC50 for recombinant human PARP1; outline: as §1
[4] = target: T1, Poly [ADP-ribose] polymerase 1; experiment: Inhibition of PARP1 in human MX1 cells assessed as potentiation of temozolomide-induced cytotoxicity at 10 uM after 72 hrs by MTT assay relative to temozolomide alone; type: cell-based
Outline: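 MX-1 cells seeded at 2000/well and exposed for 72 h to TMZ (0–0.5 mmol/L) with or without PARP inhibitor fixed at 10 μmol/L. Survival read by MTT. PF50 = IC50 of TMZ alone / IC50 of TMZ + inhibitor.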

[5] = target: T1, Poly [ADP-ribose] polymerase 1; experiment: Inhibition of recombinant human PARP1 expressed in Escherichia coli BL21(DE3) using sheared DNA as substrate measured after 1 hr in presence of NAD+

T1 sequence (P09874 whole entry): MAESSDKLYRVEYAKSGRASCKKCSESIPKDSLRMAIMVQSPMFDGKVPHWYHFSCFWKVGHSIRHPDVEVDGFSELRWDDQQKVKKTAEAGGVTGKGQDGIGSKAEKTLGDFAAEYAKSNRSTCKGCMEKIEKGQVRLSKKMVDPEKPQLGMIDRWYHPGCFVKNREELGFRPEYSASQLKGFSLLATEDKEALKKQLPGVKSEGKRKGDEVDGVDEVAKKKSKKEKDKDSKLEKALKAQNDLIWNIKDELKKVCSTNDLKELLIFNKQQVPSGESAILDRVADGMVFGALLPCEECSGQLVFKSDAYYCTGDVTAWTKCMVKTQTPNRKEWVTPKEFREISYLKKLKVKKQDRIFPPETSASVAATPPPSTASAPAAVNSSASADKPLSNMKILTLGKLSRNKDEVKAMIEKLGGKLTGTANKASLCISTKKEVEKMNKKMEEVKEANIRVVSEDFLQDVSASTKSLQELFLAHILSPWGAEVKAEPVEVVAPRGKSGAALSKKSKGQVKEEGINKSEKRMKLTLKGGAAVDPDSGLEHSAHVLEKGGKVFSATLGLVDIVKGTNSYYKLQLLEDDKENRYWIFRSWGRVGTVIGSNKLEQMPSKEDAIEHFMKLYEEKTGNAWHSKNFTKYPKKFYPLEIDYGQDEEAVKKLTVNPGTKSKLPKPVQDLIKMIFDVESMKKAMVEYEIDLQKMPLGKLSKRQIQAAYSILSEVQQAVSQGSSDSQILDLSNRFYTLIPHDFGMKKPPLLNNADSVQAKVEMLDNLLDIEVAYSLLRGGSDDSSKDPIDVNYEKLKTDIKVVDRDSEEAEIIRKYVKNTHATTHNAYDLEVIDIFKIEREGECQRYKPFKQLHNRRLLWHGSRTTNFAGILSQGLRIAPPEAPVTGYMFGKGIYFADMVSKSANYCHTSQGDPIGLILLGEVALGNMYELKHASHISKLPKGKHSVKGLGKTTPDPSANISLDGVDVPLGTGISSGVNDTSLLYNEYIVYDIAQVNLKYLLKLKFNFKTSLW
Poly [ADP-ribose] polymerase 2, sequence (Q9UGN5 whole entry): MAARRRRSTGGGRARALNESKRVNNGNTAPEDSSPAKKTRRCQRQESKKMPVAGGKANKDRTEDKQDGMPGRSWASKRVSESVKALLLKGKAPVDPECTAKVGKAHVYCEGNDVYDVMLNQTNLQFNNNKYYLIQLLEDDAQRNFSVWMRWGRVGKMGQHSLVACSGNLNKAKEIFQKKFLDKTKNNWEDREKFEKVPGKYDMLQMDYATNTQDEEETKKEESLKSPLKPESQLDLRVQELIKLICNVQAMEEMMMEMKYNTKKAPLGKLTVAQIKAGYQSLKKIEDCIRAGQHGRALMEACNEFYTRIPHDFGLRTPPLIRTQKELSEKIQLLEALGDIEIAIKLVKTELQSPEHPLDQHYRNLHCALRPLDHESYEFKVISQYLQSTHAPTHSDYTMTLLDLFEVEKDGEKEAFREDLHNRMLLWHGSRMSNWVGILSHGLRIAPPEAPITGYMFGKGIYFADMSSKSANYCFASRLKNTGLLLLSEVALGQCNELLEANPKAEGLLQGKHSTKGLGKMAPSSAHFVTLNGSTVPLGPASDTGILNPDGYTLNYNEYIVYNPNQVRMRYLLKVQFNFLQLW

Row | SMILES | pIC50 [1] | further results
1 | NC(=O)c1cccc2[nH]c(C(=O)N3C[C@H]4CCCN[C@H]4C3)nc12 | 6.94 | 
2 | CC(C)(C)OC(=O)NC1CCN(C(=O)c2nc3c(C(N)=O)cc(F)cc3[nH]2)C1 (stereo unspecified) | < 7.00 | 
3 | NC(=O)c1cccc2[nH]c(C(=O)N3CCC(NC4CCNCC4)CC3)nc12 | 6.50 | 
4 | CC(C)(C)OC(=O)N1CCC(N2CCCC(NC(=O)c3nc4c(C(N)=O)cccc4[nH]3)C2)CC1 (stereo unspecified) |  | pIC50 [5]: 6.09
5 | NC(=O)c1cccc2[nH]c(C(=O)NC3CCNC3)nc12 (stereo unspecified) |  | pIC50 [5]: 6.46
6 | NC(=O)c1cccc2[nH]c(C(=O)NC3CCN(C4CCCCC4)C3)nc12 (stereo unspecified) |  | pIC50 [5]: < 6.00
7 | CCC(=O)N1CCN(C(=O)c2nc3c(C(N)=O)cccc3[nH]2)CC1 | < 7.00 | 
8 | CC(C)(C)OC(=O)N1CCC(NC2CCN(C(=O)c3nc4c(C(N)=O)cccc4[nH]3)C2)CC1 (stereo unspecified) | 5.92 | 
9 | CC(C)(C)OC(=O)N1CCC(N2CCC(NC(=O)c3nc4c(C(N)=O)cccc4[nH]3)CC2)CC1 | 6.06 | 
10 | CC(C)(C)OC(=O)N1CCC(NC2CCN(C(=O)c3nc4c(C(N)=O)cccc4[nH]3)CC2)CC1 | 6.60 | 
11 | CC(C)(C)OC(=O)NC1CCN(C(=O)c2nc3c(C(N)=O)cccc3[nH]2)CC1 | 6.01 | 
12 | CC(C)CCN1CCCC(NC(=O)c2nc3c(C(N)=O)cccc3[nH]2)C1 (stereo unspecified) |  | pIC50 [5]: 6.15
13 | NC(=O)c1cccc2[nH]c(C(=O)NC3CCCNC3)nc12 (stereo unspecified) |  | pIC50 [5]: 6.70
14 | NC(=O)c1cccc2[nH]c(C(=O)NC3CCCN(C4CCNCC4)C3)nc12 (stereo unspecified) |  | pIC50 [5]: 6.10
15 | CC(C)(C)OC(=O)N1CCN(C(=O)c2nc3c(C(N)=O)cccc3[nH]2)CC1 | 6.82 | 

Continued by rising pIC50 [1], values first:

Row | pIC50 [1] | SMILES | further results
16 | 6.95 | CC(C)CCN1CCC(NC(=O)c2nc3c(C(N)=O)cccc3[nH]2)CC1 | 
17 | 7.00 | CC[C@H]1CN(C(=O)c2nc3c(C(N)=O)cccc3[nH]2)CCN1C(=O)OC(C)(C)C | 
18 | 7.06 | CCC(CC)N1CCN(C(=O)c2nc3c(C(N)=O)cc(F)cc3[nH]2)CC1=O | 
19 | 7.09 | CC(C)CN1CCN(C(=O)c2nc3c(C(N)=O)cccc3[nH]2)CC1 | 
20 | 7.10 | CCCNC1CCN(C(=O)c2nc3c(C(N)=O)cccc3[nH]2)C1 (stereo unspecified) | pIC50 [2]: 7.12; Ratio IC50 [3]: < 10; PF50 [4]: 1.54
21 | 7.12 | NC(=O)c1cccc2[nH]c(C(=O)N3CCC(NC4CCCCC4)C3)nc12 (stereo unspecified) | pIC50 [2]: 7.04; Ratio IC50 [3]: < 10; PF50 [4]: 4.17
22 | 7.15 | NC(=O)c1cccc2[nH]c(C(=O)N3CCC(NC4CCCCC4)CC3)nc12 | 
23 | 7.22 | NC(=O)c1cccc2[nH]c(C(=O)N3CCC(NC4CCNCC4)C3)nc12 (stereo unspecified) | 
24 | 7.31 | CCCN1CCC(NC(=O)c2nc3c(C(N)=O)cccc3[nH]2)CC1 | 
25 | 7.39 | CC(C)(C)CN1CCC(NC(=O)c2nc3c(C(N)=O)cccc3[nH]2)CC1 | 
26 | 7.43 | NC(=O)c1cc(F)cc2[nH]c(C(=O)N3CCC(NC4CCCCC4)C3)nc12 (stereo unspecified) | pIC50 [2]: 7.42; Ratio IC50 [3]: < 10; PF50 [4]: 1.71
27 | 7.72 | CC[C@H]1CN(C(=O)c2nc3c(C(N)=O)cccc3[nH]2)CCN1 | 
28 | 7.82 | NC(=O)c1cc(F)cc2[nH]c(C(=O)N3CCNC(=O)C3)nc12 | 
29 | 7.82 | NC(=O)c1cccc2[nH]c(C(=O)N3CCC(N)C3)nc12 (stereo unspecified) | pIC50 [2]: 7.32; Ratio IC50 [3]: < 10; PF50 [4]: 1.98
